Experimental data taken from ChEMBL document CHEMBL4665671 (ACS Med Chem Lett, 2019).
≈ marks a conversion by molar mass, not a printed value. Calls of active or inactive are those of the source. The rule behind the calls is not given here.

Key:
mTORC1 = mTORC1 (Homo sapiens, UniProt P42345); experiment: Inhibition of mTORC1 in human A2058 cells assessed as reduction in ribosomal protein S6 phosphorylation at Ser235/236 residues incubated for 1 hr by Western blot analysis; format: cell-based
[1] = Cmax in C57BL/6J mouse brain at 10 mg/kg, po after 30 mins by UHPLC-MS analysis; format: ADME, organism-based; set-up: route oral, dose 10 mg/kg, time 30 min
How it was run: (§1)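 Male C57BL/6J mice, single oral dose 10 mg/kg. Compound extracted from plasma, brain and thigh muscle at set time points over 8 h and quantified by LC–MS. n = 3, mean per time point.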

[2] = Cmax in C57BL/6J mouse thigh muscle at 10 mg/kg, po after 30 mins by UHPLC-MS analysis; format: ADME, organism-based; set-up: route oral, time 30 min, dose 10 mg/kg; how it was run: as §1
[3] = Clearance in mouse cryopreserved hepatocytes assessed per 10^6 cells at 2.5 uM measured up to 90 mins by LC-MS/MS analysis; format: ADME, cell-based, Hepatocyte; conditions: 1.5 h
How it was run: (§2)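 Cultured rat, mouse, dog and human hepatocytes were incubated with compound. Clearance and half-life were measured. Each experiment was run with n = 3.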

[4] = Clearance in dog cryopreserved hepatocytes assessed per 10^6 cells at 2.5 uM measured up to 90 mins by LC-MS/MS analysis; format: ADME, cell-based, Canis lupus familiaris, Hepatocyte; conditions: 1.5 h; how it was run: as §2
Cytochrome P450 2D6 = Cytochrome P450 2D6 (Homo sapiens, UniProt P10635); experiment: Inhibition of CYP2D6 (unknown origin) by fluorescence assay; format: ADME
Sequence of Cytochrome P450 2D6 (P10635 whole entry): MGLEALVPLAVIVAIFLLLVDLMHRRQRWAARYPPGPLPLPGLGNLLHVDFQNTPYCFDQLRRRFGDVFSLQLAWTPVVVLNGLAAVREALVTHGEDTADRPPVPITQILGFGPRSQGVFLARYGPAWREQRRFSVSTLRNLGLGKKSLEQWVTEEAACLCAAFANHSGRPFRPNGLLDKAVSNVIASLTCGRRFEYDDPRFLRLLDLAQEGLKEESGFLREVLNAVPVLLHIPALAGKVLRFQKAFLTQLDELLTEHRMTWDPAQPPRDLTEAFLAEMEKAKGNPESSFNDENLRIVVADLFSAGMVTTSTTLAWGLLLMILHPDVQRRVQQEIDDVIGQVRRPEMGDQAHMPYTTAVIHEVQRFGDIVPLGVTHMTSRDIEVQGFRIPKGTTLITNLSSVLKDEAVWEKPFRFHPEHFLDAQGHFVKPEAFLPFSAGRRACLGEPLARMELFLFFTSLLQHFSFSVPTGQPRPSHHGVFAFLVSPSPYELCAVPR

[5] = Toxicity in BALB/c nude mouse xenografted with human OVCAR3 cells assessed as effect on body weight at 6.3 mg/kg, po qd administered for 28 days starting from day 17 post inoculation; format: organism-based; conditions: in vivo, 672 h, time 28 day
How it was run: (§3)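 BALB/c nude mice inoculated subcutaneously with 5 × 10^6 OVCAR-3 cells on day 0. From day 17, dosed orally once daily for 28 days; controls received vehicle QD. Tumor size tracked over time, tumor weight taken at day 45, body weight recorded at set time points. n = 8, mean ± SEM; two-way ANOVA with Bonferroni or Dunnett's correction.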

[6] = Permeability of the compound in PBS at pH 7.4 incubated for 2 hrs under shaking condition by PAMPA; format: ADME; conditions: pH 7.4, 2 h
[7] = Tmax in C57BL/6J mouse thigh muscle at 10 mg/kg, po by UHPLC-MS analysis; format: ADME, organism-based; how it was run: as §1
Mus musculus [8] = experiment: Increase in glucose level in C57BL/6J mouse plasma at 10 mg/kg, po measured after 2 hrs by UV/Vis spectrometry analysis; format: functional, organism-based
How it was run: (§4)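 Male C57BL/6J mice given a single oral 10 mg/kg dose. Plasma glucose and insulin levels followed over time after dosing. Mean ± SEM.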

[9] = Half life in C57BL/6J mouse plasma at 10 mg/kg, po by UHPLC-MS analysis; format: ADME, organism-based; how it was run: as §1
[10] = Toxicity in po dosed Wistar male rat assessed as NOAEL administered via gavage for 14 consecutive days; format: organism-based; conditions: in vivo, time 14 day
How it was run: (§5)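 14-day pilot toxicokinetic study in Wistar rats (males and females assessed separately) and beagle dogs. NOAEL was set in mg/kg/day.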

[11] = Toxicity in po dosed Wistar female rat assessed as NOAEL administered via gavage for 14 consecutive days; format: organism-based; conditions: in vivo, time 14 day; how it was run: as §5
[12] = Cmax in C57BL/6J mouse plasma at 10 mg/kg, po after 1 hr by UHPLC-MS analysis; format: ADME, organism-based; set-up: route oral, dose 10 mg/kg, time 1 hrs; conditions: in vivo; how it was run: as §1
OVCAR-3 [13] = experiment: Antitumor activity against human OVCAR-3 cells xenografted in BALB/c nude mouse assessed as tumor growth inhibition at 6.3 mg/kg, po qd administered for 28 days starting from day 17 post inoculation and measured on day 45; format: functional, organism-based; conditions: time 28.0 day; how it was run: as §3
[14] = Thermodynamic solubility of the compound in buffer at pH 1.2 incubated for 24 hrs under agitation condition by shake flask method; format: physicochemical; conditions: read-out: Therm_solubility
[15] = AUC (0 to 8 hrs) in C57BL/6J mouse thigh muscle at 10 mg/kg, po by UHPLC-MS analysis; format: ADME, organism-based; set-up: time < 8 hr, route oral, dose 10 mg/kg; conditions: in vivo; how it was run: as §1
Cytochrome P450 3A4 = Cytochrome P450 3A4 (Homo sapiens, UniProt P08684); experiment: Inhibition of CYP3A4 (unknown origin) by fluorescence assay; format: ADME
Sequence of Cytochrome P450 3A4 (P08684 whole entry): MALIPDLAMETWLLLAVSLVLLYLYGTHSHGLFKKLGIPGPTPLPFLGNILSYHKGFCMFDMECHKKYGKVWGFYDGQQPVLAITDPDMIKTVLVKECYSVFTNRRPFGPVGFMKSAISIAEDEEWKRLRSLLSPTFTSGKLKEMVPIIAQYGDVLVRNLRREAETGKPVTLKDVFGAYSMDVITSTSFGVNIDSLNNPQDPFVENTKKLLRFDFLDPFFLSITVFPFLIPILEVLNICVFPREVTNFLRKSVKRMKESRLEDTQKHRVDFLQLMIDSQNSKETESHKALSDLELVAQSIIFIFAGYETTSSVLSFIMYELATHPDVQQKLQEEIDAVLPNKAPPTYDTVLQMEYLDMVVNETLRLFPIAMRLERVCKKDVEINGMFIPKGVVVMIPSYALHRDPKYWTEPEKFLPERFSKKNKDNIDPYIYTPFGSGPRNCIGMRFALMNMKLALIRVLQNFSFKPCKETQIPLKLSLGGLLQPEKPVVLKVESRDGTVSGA

Cytochrome P450 1A2 = target: T1, Cytochrome P450 1A2 (Homo sapiens, UniProt P05177); experiment: Inhibition of CYP1A2 (unknown origin) by fluorescence assay; format: ADME
T1 sequence (P05177 whole entry): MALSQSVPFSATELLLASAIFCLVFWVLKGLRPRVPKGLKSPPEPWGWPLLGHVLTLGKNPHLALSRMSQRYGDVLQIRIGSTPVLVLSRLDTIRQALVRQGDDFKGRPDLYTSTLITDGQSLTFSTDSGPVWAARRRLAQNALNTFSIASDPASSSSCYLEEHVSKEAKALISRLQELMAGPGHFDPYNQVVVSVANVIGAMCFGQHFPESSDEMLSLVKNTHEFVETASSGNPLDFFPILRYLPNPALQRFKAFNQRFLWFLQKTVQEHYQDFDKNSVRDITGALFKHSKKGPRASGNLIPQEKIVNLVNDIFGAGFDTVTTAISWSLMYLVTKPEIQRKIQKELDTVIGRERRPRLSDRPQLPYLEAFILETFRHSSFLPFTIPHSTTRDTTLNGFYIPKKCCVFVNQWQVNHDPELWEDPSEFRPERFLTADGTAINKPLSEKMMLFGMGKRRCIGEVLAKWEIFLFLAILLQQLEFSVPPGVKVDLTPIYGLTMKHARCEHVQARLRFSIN

[16] = Clearance in rat cryopreserved hepatocytes assessed per 10^6 cells at 2.5 uM measured up to 90 mins by LC-MS/MS analysis; format: ADME, cell-based, Hepatocyte; conditions: 1.5 h; how it was run: as §2
[17] = AUC (0 to 8 hrs) in C57BL/6J mouse plasma at 10 mg/kg, po by UHPLC-MS analysis; format: ADME, organism-based; set-up: time < 8 hr, route oral, dose 10 mg/kg; conditions: in vivo; how it was run: as §1
[18] = target: T2, Serine/threonine-protein kinase mTOR (Homo sapiens, UniProt P42345); experiment: Displacement of alexa fluor 647-labeled kinase tracer 314 from recombinant human N-terminal GST-fused mTOR (1360 to 2549 residues) expressed in baculovirus expression system by TR-FRET assay
[19] = Half life in dog cryopreserved hepatocytes at 2.5 uM measured up to 90 mins by LC-MS/MS analysis; format: ADME, cell-based, Canis lupus familiaris, Hepatocyte; conditions: 1.5 h; how it was run: as §2
[20] = Tmax in C57BL/6J mouse brain at 10 mg/kg, po by UHPLC-MS analysis; format: ADME, organism-based; how it was run: as §1
[21] = Toxicity in BALB/c nude mouse xenografted with human OVCAR3 cells assessed as maximum tolerated dose; conditions: in vivo
Cytochrome P450 2C19 = Cytochrome P450 2C19 (Homo sapiens, UniProt P33261); experiment: Inhibition of CYP2C19 (unknown origin) by fluorescence assay; format: ADME
Sequence of Cytochrome P450 2C19 (P33261 whole entry): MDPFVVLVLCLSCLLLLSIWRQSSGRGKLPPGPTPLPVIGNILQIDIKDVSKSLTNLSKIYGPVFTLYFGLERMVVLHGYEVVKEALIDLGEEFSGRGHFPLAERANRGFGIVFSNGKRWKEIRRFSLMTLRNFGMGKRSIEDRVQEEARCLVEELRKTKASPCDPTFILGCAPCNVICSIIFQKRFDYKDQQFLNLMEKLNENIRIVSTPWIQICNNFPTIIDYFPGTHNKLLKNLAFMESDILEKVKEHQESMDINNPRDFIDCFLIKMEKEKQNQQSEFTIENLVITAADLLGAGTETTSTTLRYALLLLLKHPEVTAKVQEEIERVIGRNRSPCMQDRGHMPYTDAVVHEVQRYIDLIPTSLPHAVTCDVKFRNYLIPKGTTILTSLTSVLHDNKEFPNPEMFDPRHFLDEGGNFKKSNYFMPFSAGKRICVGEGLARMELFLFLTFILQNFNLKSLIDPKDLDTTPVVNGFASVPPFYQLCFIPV

[22] = Half life in mouse cryopreserved hepatocytes at 2.5 uM measured up to 90 mins by LC-MS/MS analysis; format: ADME, cell-based, Hepatocyte; conditions: 1.5 h; how it was run: as §2
[23] = Half life in rat cryopreserved hepatocytes at 2.5 uM measured up to 90 mins by LC-MS/MS analysis; format: ADME, cell-based, Hepatocyte; conditions: 1.5 h; how it was run: as §2
[24] = target: T2, Serine/threonine-protein kinase mTOR; experiment: Displacement of alexa fluor 647-labeled kinase tracer 314 from recombinant human N-terminal GST-fused mTOR (1360 to 2549 residues) expressed in baculovirus expression system by TR-FRET assay relative to parent compound
[25] = Half life in human cryopreserved hepatocytes at 2.5 uM measured up to 90 mins by LC-MS/MS analysis; format: ADME, cell-based, Hepatocyte; conditions: 1.5 h; how it was run: as §2
[26] = Thermodynamic solubility of the compound in buffer at pH 1.2 to 6.8 incubated for 24 hrs under agitation condition by shake flask method; format: physicochemical; conditions: read-out: Therm_solubility
Mus musculus [27] = experiment: Increase in insulin level in C57BL/6J mouse plasma at 10 mg/kg, po measured after 2 hrs by UV/Vis spectrometry analysis; format: functional, organism-based; how it was run: as §4
OVCAR-3 [28] = experiment: Antitumor activity against human OVCAR-3 cells xenografted in BALB/c nude mouse assessed as effect on tumor size at 6.3 mg/kg, po qd administered for 28 days starting from day 17 post inoculation and measured on day 45 (reference value: 1031 mm3); conditions: time 28 day
[29] = Tmax in C57BL/6J mouse plasma at 10 mg/kg, po by UHPLC-MS analysis; format: ADME, organism-based; how it was run: as §1
[30] = Clearance in human cryopreserved hepatocytes assessed per 10^6 cells at 2.5 uM measured up to 90 mins by LC-MS/MS analysis; format: ADME, cell-based, Hepatocyte; conditions: 1.5 h; how it was run: as §2
mTORC2 = mTORC2 (Homo sapiens, UniProt P42345); experiment: Inhibition of mTORC2 in human A2058 cells assessed as reduction in PKB phosphorylation at S473 residue incubated for 1 hr by Western blot analysis; format: cell-based
[31] = Half life in C57BL/6J mouse thigh muscle at 10 mg/kg, po by UHPLC-MS analysis; format: ADME, organism-based; how it was run: as §1
[32] = Toxicity in po dosed Beagle dog assessed as NOAEL administered via gavage for 14 consecutive days; format: organism-based, Canis lupus familiaris; conditions: in vivo, time 14 day; how it was run: as §5
[33] = AUC (0 to 8 hrs) in C57BL/6J mouse brain at 10 mg/kg, po by UHPLC-MS analysis; format: ADME, organism-based; set-up: time < 8 hr, route oral, dose 10 mg/kg; conditions: in vivo; how it was run: as §1
[34] = Half life in C57BL/6J mouse brain at 10 mg/kg, po by UHPLC-MS analysis; format: ADME, organism-based; how it was run: as §1
[35] = Clearance in C57BL/6J mouse plasma at 10 mg/kg, po by UHPLC-MS analysis; format: ADME, organism-based
How it was run: (§6)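 Male C57BL/6J mice given a single oral 10 mg/kg dose. Plasma, brain and thigh muscle sampled at set times up to 8 h. Compound extracted from each tissue and quantified by LC–MS. n = 3, mean per time point.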

[36] = Ratio of drug level in brain to plasma in C57BL/6J mouse at 10 mg/kg, po by UHPLC-MS analysis; format: ADME, organism-based; conditions: brain and plasma, read-out: BPR; how it was run: as §6
[37] = target: Phosphatidylinositol 4,5-bisphosphate 3-kinase catalytic subunit alpha isoform (Homo sapiens, UniProt P42336); experiment: Displacement of alexa fluor 647-labeled kinase tracer 314 from recombinant N-terminal His6-tagged p110alpha (unknown origin) by TR-FRET assay
Sequence of Phosphatidylinositol 4,5-bisphosphate 3-kinase catalytic subunit alpha isoform (P42336 whole entry, canonical isoform): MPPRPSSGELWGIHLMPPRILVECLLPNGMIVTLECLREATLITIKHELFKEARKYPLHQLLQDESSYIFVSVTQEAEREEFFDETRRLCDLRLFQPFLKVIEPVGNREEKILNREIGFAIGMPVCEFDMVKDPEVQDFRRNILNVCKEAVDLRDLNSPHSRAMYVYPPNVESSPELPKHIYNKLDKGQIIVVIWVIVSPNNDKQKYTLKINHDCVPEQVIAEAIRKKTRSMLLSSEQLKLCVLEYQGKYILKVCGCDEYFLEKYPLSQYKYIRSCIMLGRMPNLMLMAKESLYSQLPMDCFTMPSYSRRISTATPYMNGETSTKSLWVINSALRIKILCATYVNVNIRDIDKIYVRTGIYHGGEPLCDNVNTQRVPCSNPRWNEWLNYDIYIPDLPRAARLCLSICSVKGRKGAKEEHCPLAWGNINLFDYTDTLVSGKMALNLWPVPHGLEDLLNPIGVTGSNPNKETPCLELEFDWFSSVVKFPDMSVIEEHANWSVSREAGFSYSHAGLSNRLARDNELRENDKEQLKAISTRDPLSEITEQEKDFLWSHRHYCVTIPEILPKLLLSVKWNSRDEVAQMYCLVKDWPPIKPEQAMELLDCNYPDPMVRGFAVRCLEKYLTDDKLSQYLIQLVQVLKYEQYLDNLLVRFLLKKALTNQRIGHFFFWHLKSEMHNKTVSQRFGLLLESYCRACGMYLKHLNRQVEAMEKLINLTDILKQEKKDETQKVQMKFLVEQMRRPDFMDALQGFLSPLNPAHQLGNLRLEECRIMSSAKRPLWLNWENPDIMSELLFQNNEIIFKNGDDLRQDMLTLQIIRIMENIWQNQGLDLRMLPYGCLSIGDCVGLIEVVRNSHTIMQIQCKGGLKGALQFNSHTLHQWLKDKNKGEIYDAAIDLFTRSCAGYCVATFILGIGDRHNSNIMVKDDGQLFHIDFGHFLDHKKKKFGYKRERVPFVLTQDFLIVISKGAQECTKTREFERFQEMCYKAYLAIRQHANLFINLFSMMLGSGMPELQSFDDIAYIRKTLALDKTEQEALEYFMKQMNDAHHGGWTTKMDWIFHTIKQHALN

## Nc1ncc(-c2nc(N3CCOCC3)nc(N3CCOCC3)n2)c(C(F)F)n1
mTORC1
  IC50: 61 nM
[1]
  Cmax: 1020 ng/mL
[2]
  Cmax: 1810 ng/mL
[3]
  CLH: 7 µL/min
[4]
  CLH: 6.7 µL/min
Cytochrome P450 2D6
  IC50: > 100000 nM
[5]
  Activity: Non-Toxic
[6]
  permeability: 8.196 ×10⁻⁶ cm/s
[7]
  Tmax: 0.5 h
Mus musculus [8]
  Activity: Active
[9]
  half-life: 1.7 h
[10]
  NOAEL at 336 h: 3.6 mg/kg
[11]
  NOAEL at 336 h: 2.4 mg/kg
[12]
  Cmax: 3282 ng/mL
OVCAR-3 [13]
  growth inhibition (GI): Active
[14]
  solubility thermodynamic at 24 h: 13.6 µg/mL (≈ 34.5 µM)
[15]
  AUC: 4526 ng·h/mL
Cytochrome P450 3A4
  IC50: > 100000 nM
Cytochrome P450 1A2
  IC50: > 100000 nM
[16]
  CLH: 1.5 µL/min
[17]
  AUC: 10315 ng·h/mL
[18]
  Ki: 33 nM
[19]
  t1/2: 3.528 h
[20]
  Tmax: 0.5 h
[21]
  MTD: 6.3 mg/kg
Cytochrome P450 2C19
  IC50: > 100000 nM
[22]
  t1/2: 3.208 h
[23]
  t1/2: 8.67 h
[24]
  Ratio Ki: 2
[25]
  t1/2: 5.775 h
[26]
  solubility thermodynamic at 24 h: > 1 µg/mL
Mus musculus [27]
  Activity: Active
OVCAR-3 [28]
  Activity: 397 mm3
[29]
  Tmax: 1 h
[30]
  CLH: 4 µL/min
mTORC2
  IC50: 17 nM
[31]
  half-life: 1.6 h
[32]
  NOAEL at 336 h: 10 mg/kg
[33]
  AUC: 2757 ng·h/mL
[34]
  half-life: 1.6 h
[35]
  CL/F: 15.6 mL/min/kg
[36]
  Kp: 0.3

## Nc1ncc(-c2nc(N3CCOCC3)nc(N3C[C@H]4CC[C@@H](C3)O4)n2)c(C(F)F)n1
mTORC1
  IC50: 139 nM
[18]
  Ki: 29 nM
[37]
  Ki: 4.4 nM
mTORC2
  IC50: 84 nM

## C[C@@H]1COCCN1c1nc(-c2cnc(N)nc2C(F)F)nc(N2CCOCC2)n1
mTORC1
  IC50: 116 nM
[18]
  Ki: 21 nM
[37]
  Ki: 2.7 nM
mTORC2
  IC50: 64 nM

## Nc1ncc(-c2nc(N3CCOCC3)nc(N3[C@@H]4CC[C@H]3COC4)n2)c(C(F)F)n1
mTORC1
  IC50: 91 nM
[18]
  Ki: 14 nM
[37]
  Ki: 3.4 nM
mTORC2
  IC50: 73 nM
